# In the library only some 0.58% were active in any assay of this set; here they are far more common.
# zfTRPN1 agonist = agonists of zebrafish TRPN1 channel; HEK293 zebrafish TRPN1-YFP, Fluo-8 calcium fluorescence; 100% = response to 87 µM carbachol; activation, % at 3 µM; hit rate 0.18% among 220,000; AID 1424;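 active = activation above its plate's cutoff, the mean activation of test wells on that plate plus 3 SD, cut at about 19% in these data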;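 also: 0% = DMSO alone and 100% = 87 µM carbachol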
#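 Material: zebrafish TRPN1-YFP in HEK293 cells. Doses: one dose of 3 µM, 0.3% DMSO. Incubation: dye 1 h 37 °C plus 30 min RT. Measured by: intracellular calcium fluorescence with Fluo-8.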
# TRPML3 ag = human mucolipin-3 channel agonism. HEK293 TRPML3-YFP, Fluo-8 calcium fluorescence; 100% = the carbachol control signal. activation, % at 3 µM. hit rate 0.29% among 220,000. Q8TDD5. AID 1448;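 active = activation above its plate's cutoff, the mean activation of the plate's test wells plus 3 SD, cut at about 12% in these data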;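 also: 0% = DMSO only wells and 100% = carbachol wells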
#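 Test system: HEK293 cells stably carrying human TRPML3-YFP; Doses: single dose, 3 µM final nominal compound, 0.3% DMSO final; Schedule: dye loading 1 h 37 °C then 30 min ambient, 125 s read; Technique: Fluo-8 calcium fluorescence; Benchmarks: high control carbachol 87 µM, low control DMSO.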
# V1R ag counter = V1a receptor agonism, counter-screen for OXTR agonists; P37288; CHO-V1R cells, Fluo-8 calcium fluorescence, agonist mode; 0% DMSO, 100% 3 nM vasopressin; activation, % at 3 µM; hit rate 0.25% among 320,000; AID 2797;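 active = activation above the mean activation of all tested compounds plus 3 SD, per screening run, cut at about 20% in these data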;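 also: signal is peak over basal fluorescence ratio across a 100 second FLIPR read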
# Target sequence (P37288 whole entry, looked up): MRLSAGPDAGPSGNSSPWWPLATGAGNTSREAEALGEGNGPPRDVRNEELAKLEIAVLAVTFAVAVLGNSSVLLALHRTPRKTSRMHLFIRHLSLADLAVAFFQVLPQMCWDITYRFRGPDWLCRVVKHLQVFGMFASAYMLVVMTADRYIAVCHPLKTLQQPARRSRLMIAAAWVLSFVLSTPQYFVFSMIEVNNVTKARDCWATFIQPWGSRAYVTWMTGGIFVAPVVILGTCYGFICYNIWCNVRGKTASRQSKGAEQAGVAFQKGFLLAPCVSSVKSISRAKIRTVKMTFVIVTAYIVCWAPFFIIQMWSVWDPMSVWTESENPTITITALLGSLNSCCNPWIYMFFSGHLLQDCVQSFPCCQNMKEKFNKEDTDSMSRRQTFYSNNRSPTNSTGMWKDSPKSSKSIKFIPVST
# OXTR potentiate = potentiates the human oxytocin receptor response. CHO-OTR cells, Fluo-8 calcium fluorescence, potentiator mode; 0% = oxytocin EC15, 100% = EC100. activation, % at 3 µM. hit rate 0.061% among 320,000. AID 2445;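 active = activation above that plate's cutoff, the mean activation of tested compounds plus 3 SD, cut at about 6.6% in these data, passing the limit was not always enough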;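 also: 100% uses oxytocin at 75 nM as the full agonist control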
#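 Dosing: Single dose, 3.0 µM nominal final compound concentration | Material: Human OTR in CHO cells | Technique: Kinetic Fluo-8 calcium fluorescence | Benchmarks: EC15 oxytocin alone as 0%, 75 nM oxytocin as 100% | Probe or stimulus: Oxytocin at about EC15, sub-maximal agonist stimulus | Incubation: Compound 6 min at room temperature before oxytocin, 100 s read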
# OXTR ag = agonists of human oxytocin receptor. P30559. CHO-OTR cells, Fluo-8 calcium fluorescence; normalized: DMSO 0%, oxytocin 100%. activation, % at 3 µM. hit rate 0.32% among 320,000. AID 2435;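 active = activation above the mean of all tested compounds plus 3 SD, cutoff set per screening run, cut at about 20% in these data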;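 also: peak over basal fluorescence ratio from a 100 s FLIPR kinetic read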
# OXTR pot cf = human OXTR potentiation, confirmation; shares compounds with OXTR potentiate; CHO-OTR cells, Fluo-8 calcium fluorescence; scaled from low-dose to maximal oxytocin; activation, % at 3 µM; 180 tested, under 10 active;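 active = mean percent activation over triplicates above a cutoff set from solvent-only control plates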;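 also: compounds tested in the presence of an EC15 dose of oxytocin; 0% = EC15 oxytocin with DMSO and 100% = EC100 oxytocin with DMSO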
# * hit, by the source's call; · = no result shown.
SMILES,zfTRPN1 agonist,TRPML3 ag,V1R ag counter,OXTR potentiate,OXTR ag,OXTR pot cf
COC(=O)C1=C(C)N(Cc2ccccc2)C(=NCC(C)C)N[C@H]1c1cccc(C(F)(F)F)c1,·,·,3.3,-10.0,14.1,·
O=C(NC(=S)Nc1ccccc1N1CCOCC1)c1ccc(Br)cc1,·,·,1.3,13.8*,-1.0,3.5
Cn1c2c(c(=O)c3ccccc31)CCCC2,·,·,-0.6,-4.6,-2.4,·
CC1(C)NC(=O)N(CC(=O)N2CCN(c3ccc([N+](=O)[O-])cc3)CC2)C1=O,·,·,-0.5,-3.1,-0.3,·
Fc1ccc2cnc(-c3ccccc3)c(-c3cc(C(F)(F)F)cc(C(F)(F)F)c3)c2c1,·,·,-0.1,7.2,-0.1,·
COc1ccc(C(=O)/C=C/c2ccccc2)c(OC)c1,-1.1,-0.2,-1.5,-6.2,-1.6,·
COc1ccc(C(=O)OC(C)C(=O)NC2CCCc3ccccc32)cc1OC (stereo unspecified),·,·,-0.2,7.3,-0.6,·
Cc1cccn2cc(CNC(=O)c3ccc(Br)o3)nc12,-0.4,-0.3,0.4,12.3*,-0.7,-3.4
CCOC(=O)c1c(C)[nH]c(C(=O)CN2C(=O)NC3(CCCC3)C2=O)c1C,2.3,1.3,0.4,6.3*,1.2,-6.6
CN1CCN(S(=O)(=O)c2ccc3ccccc3c2)CC1,0.3,0.6,-0.2,9.4,-1.5,·
CN(C)CC(O)COC(c1ccccc1)c1ccccc1 (stereo unspecified),-0.3,0.5,2.7,10.8*,0.8,1.2
CCOc1ccccc1Oc1c(C)oc2cc(OC(=O)c3ccco3)ccc2c1=O,0.9,0.0,0.0,13.2*,-0.9,0.9
CC(C(=O)OCC(=O)NC1CCCC1)N1C(=O)c2ccccc2C1=O (stereo unspecified),·,·,0.2,-3.9,-0.4,·
CCOc1ccc(-c2c(C(=O)N/N=C/c3ccc(Cl)cc3)nnn2-c2nonc2N)cc1,·,·,11.4,23.2*,6.8,11.0*
CCCC(=O)Nc1cc(S(=O)(=O)N2CCOCC2)ccc1N1CCCCC1,·,·,0.0,12.5*,-0.6,-7.1
COC(=O)c1cc(C(=O)Nc2cccc(C)n2)cc([N+](=O)[O-])c1,-0.5,0.1,-0.6,9.1*,-0.9,0.1
COC(=O)CSc1[nH]c2ccc(F)cc2c1[N+](=O)[O-],3.3,0.6,0.5,9.0*,-0.1,-1.2
O=C(c1ccc2nc[nH]c2c1)N1CCN(c2ncc(C(F)(F)F)cc2Cl)CC1,·,·,8.2,-7.5,5.0,·
COc1ccccc1CCNC(=O)C(=O)NCC1OCCN1S(=O)(=O)c1ccc(OC)c(OC)c1 (stereo unspecified),·,·,2.6,-4.4,1.4,·
Cc1ccc2c(C)c(C(=O)N(Cc3ccc(F)cc3)C3CCS(=O)(=O)C3)oc2c1 (stereo unspecified),·,·,-0.3,-3.4,-1.2,·
CCCNC(=O)c1ccc(SC)cc1OC,-1.5,-0.2,-1.7,-13.3,-2.4,·
O=C(NC(=S)Nc1ccccc1N1CCCC1)c1ccc(-c2cccc([N+](=O)[O-])c2)o1,1.9,-0.3,-1.1,10.8*,0.5,-7.0
Cc1ccccc1-c1nnc(SCC(=O)Nc2c(C)n(C)n(-c3ccccc3)c2=O)o1,-0.5,1.2,-0.3,11.3*,0.6,-0.1
Cc1c(C(=O)NCCc2ccccc2)oc2ccccc12,·,·,-0.8,11.1*,-2.0,-9.5
O=C(c1ccco1)n1nc(-c2cccnc2)nc1NCc1ccco1,2.6,0.7,-0.1,-5.0,-0.6,·
O=C(CSc1ncnc2sc3c(c12)CCC3)NCC1CCCO1 (stereo unspecified),·,·,1.6,20.4*,-0.9,-3.1
COc1ccc(CNCc2ccco2)cc1OCc1ccccc1,-0.1,1.1,0.7,1.6,2.8,·
OCCCn1c(C(CO)Nc2nc(-c3ccc(Cl)cc3)cs2)nc2ccccc21 (stereo unspecified),·,·,1.8,-10.3,4.3,·
CC(NC(=O)/C(C#N)=C/c1ccc(C(=O)O)cc1)c1ccccc1 (stereo unspecified),·,·,0.3,13.3*,1.3,3.0

# Source: PubChem BioAssay
